Data taken from ChEMBL document CHEMBL1128415 (J Med Chem, 1995).
Several values for one entry are separate records, joined by “and”; a condition that tells them apart may be missing. Identical values can stand only once.

Experiments:
[1] = target: T1, Angiotensin II receptor (AT-1) type-1 (Rattus norvegicus, UniProt P29089+P25095); test: Specific binding inhibition of [125I]AII to Angiotensin II receptor, type 1 in rat liver membrane; format: cell membranes
T1 sequence (P29089 whole entry): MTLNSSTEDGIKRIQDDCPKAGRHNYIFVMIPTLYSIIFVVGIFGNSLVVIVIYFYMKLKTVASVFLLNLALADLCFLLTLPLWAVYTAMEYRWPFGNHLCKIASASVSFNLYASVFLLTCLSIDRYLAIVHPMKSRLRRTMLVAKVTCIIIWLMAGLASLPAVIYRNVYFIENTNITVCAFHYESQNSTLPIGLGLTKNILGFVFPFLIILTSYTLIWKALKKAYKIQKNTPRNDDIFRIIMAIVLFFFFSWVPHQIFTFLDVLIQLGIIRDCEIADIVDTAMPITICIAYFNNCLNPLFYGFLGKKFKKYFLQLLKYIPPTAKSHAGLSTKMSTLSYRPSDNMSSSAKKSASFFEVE
T1 sequence (P25095 whole entry): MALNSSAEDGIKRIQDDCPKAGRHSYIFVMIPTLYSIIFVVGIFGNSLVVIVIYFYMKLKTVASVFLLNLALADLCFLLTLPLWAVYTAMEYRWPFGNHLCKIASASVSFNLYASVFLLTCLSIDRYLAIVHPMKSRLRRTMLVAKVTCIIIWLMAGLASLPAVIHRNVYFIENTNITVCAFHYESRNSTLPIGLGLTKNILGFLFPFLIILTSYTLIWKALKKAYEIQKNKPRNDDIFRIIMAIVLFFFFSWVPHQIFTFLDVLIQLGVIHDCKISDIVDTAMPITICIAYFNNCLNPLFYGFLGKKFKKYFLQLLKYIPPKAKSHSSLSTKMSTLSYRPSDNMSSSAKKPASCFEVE

[2] = target: T2, Angiotensin II receptor (AT-1) type-1 (Rattus norvegicus) (UniProt P29089+P25095); test: Inhibition of pressor response induced by infusion of AII in rats when dose is administered intravenously; format: functional
Procedure, shortened: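 Normotensive Sprague-Dawley pithed rats (n = 4), BP recorded by carotid catheter. AII 0.75 μg/kg injected via jugular vein; three control responses taken. Each later AII challenge followed, by 5 min, an iv injection of antagonist at increasing doses, in water or water with 2 equiv NaOH.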

[3] = target: T2, Angiotensin II receptor (AT-1) type-1 (Rattus norvegicus); test: Inhibition of pressor response induced by infusion of angiotensin II in rats, administered perorally; format: functional
Procedure, shortened: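 Sprague-Dawley rats (n = 18-28) dosed by gastric tube in groups; vehicle water or water with 2 equiv NaOH; controls given water. At 50 min rats anaesthetised, pithed, ventilated, with carotid and jugular catheters. At 1 h post-dose AII 0.75 μg/kg iv given.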

[4] = test system: Rattus norvegicus; test: Effective dose to inhibit AII-induced pressor response in pithed rats, was determined in vivo after intraduodenal administration; conditions: read-out: ID50 (the source's name)

IC50 [1] | ID50 [2] | ID50 [3] | Structure (SMILES) | ED50 [4]
0.2 nM | 2.01 mg/kg |  | CCCCc1nc(Sc2cccs2)c(C(=O)O)n1Cc1ccc(-c2ccccc2S(=O)(=O)NC(=O)NCCC)cc1 | 
114 nM |  |  | CCCCc1nc(SC)c(C(=O)O)n1Cc1ccc(-c2ccccc2C(=O)NC(=O)NCCC)cc1 | 
0.2 nM | 0.15 mg/kg | 0.43 mg/kg | CCCCc1nc(SC)c(C(=O)O)n1Cc1ccc(-c2ccccc2S(=O)(=O)NC(=O)OCC(C)C)cc1 | 
78 nM |  |  | CCCCc1nc(SC)c(C(=O)OCC)n1Cc1ccc(-c2ccccc2S(=O)(=O)N(C)C(=O)NCCC)cc1 | 
0.8 nM | 0.11 mg/kg | 1.28 mg/kg | CCCCc1nc(SC(F)(F)F)c(C(=O)O)n1Cc1ccc(-c2ccccc2S(=O)(=O)NC(=O)NCCC)cc1 | 
1 nM | 0.13 mg/kg | 2.02 mg/kg | CCCCc1nc(SC)c(C(=O)O)n1Cc1ccc(-c2ccccc2S(=O)(=O)NC(C)=O)cc1 | 
0.8 nM | 1.45 mg/kg |  | CCCCc1nc(SC)c(C(=O)O)n1Cc1ccc(-c2ccccc2S(=O)(=O)NS(=O)(=O)C(F)(F)F)cc1 | 
1.1 nM |  |  | CCCCc1nc(SC)c(C(=O)O)n1Cc1ccc(-c2ccccc2S(=O)(=O)NS(=O)(=O)CC)cc1 | > 1 mg/kg
1.7 nM | 0.09 mg/kg | 3.01 mg/kg | CCCCc1nc(SC)c(C(=O)NC(C)=O)n1Cc1ccc(-c2ccccc2S(=O)(=O)NC(=O)NCCC)cc1 | 
36 nM | 5.6 mg/kg | > 30 mg/kg | CCCCc1nc(SC)c(C(=O)O)n1Cc1ccc(-c2ccccc2S(N)(=O)=O)cc1 | 
0.3 nM | 0.83 mg/kg | 5.3 mg/kg | CCCCc1nc(SCC(F)(F)C(F)(F)CO)c(C(=O)O)n1Cc1ccc(-c2ccccc2S(=O)(=O)NC(=O)NCCC)cc1 | 
0.2 nM | 0.06 mg/kg | 0.95 mg/kg | CCCCc1nc(SC)c(C(=O)O)n1Cc1ccc(-c2ccccc2S(=O)(=O)NC(=O)CCC)cc1 | 
 | 0.09 mg/kg | 0.21 mg/kg | CCCCNC(=O)NS(=O)(=O)c1ccccc1-c1ccc(Cn2c(CCCC)nc(SC)c2C(=O)O)cc1 | 
0.8 nM | 0.05 mg/kg | 2.4 mg/kg | CCCCc1nc(SC)c(C(=O)NCC(=O)OC)n1Cc1ccc(-c2ccccc2S(=O)(=O)NC(=O)NCCC)cc1 | 
3.1 nM | 0.14 mg/kg | > 10 mg/kg | CCCCc1nc([S+](C)[O-])c(C(=O)O)n1Cc1ccc(-c2ccccc2S(=O)(=O)NC(=O)NCCC)cc1 (stereo not given) | 
1.5 nM | 0.06 mg/kg | 3.55 mg/kg | CCCCc1nc(SC)c(C(=O)NCC(=O)O)n1Cc1ccc(-c2ccccc2S(=O)(=O)NC(=O)NCCC)cc1 | 
0.2 nM |  | 2.75 mg/kg | CCCCc1nc(SCSC)c(C(=O)O)n1Cc1ccc(-c2ccccc2S(=O)(=O)NC(=O)NCCC)cc1 | 
0.6 nM | 0.8 mg/kg | 2.28 mg/kg | CCCCc1nc(SCC(F)(F)F)c(C(=O)O)n1Cc1ccc(-c2ccccc2S(=O)(=O)NC(=O)NCCC)cc1 | 
2.1 nM | 0.02 mg/kg | 4.86 mg/kg | CCCCc1nc(SC)c(C(=O)NC)n1Cc1ccc(-c2ccccc2S(=O)(=O)NC(=O)NCCC)cc1 | 
1 nM | 0.16 mg/kg | 3.1 mg/kg | CCCCc1nc(Cl)c(C(=O)O)n1Cc1ccc(-c2ccccc2S(=O)(=O)NC(=O)NCCC)cc1 | 
0.4 nM | 0.12 mg/kg | 9.81 mg/kg | CCCCc1nc(SCCCCO)c(C(=O)O)n1Cc1ccc(-c2ccccc2S(=O)(=O)NC(=O)NCCC)cc1 | 
2.6 nM | 0.7 mg/kg | > 10 mg/kg | CCCCc1nc(SC)cn1Cc1ccc(-c2ccccc2S(=O)(=O)NC(=O)NCCC)cc1 | 
 | 0.17 mg/kg | 1.12 mg/kg | CCCCc1nc(SC)c(C(=O)O)n1Cc1ccc(-c2ccccc2S(=O)(=O)NC(=O)NCC)cc1 | 
1.8 nM |  |  | CCCCc1nc(SC)c(C(=O)O)n1Cc1ccc(-c2ccccc2S(=O)(=O)NC(=O)OCC=C(C)C)cc1 | 
0.1 nM | 0.1 mg/kg | 0.6 mg/kg | CCCCOC(=O)NS(=O)(=O)c1ccccc1-c1ccc(Cn2c(CCCC)nc(SC)c2C(=O)O)cc1 | 
1 nM | 0.06 mg/kg | 2.83 mg/kg | CCCCc1nc(SC)c(C(N)=O)n1Cc1ccc(-c2ccccc2S(=O)(=O)NC(=O)NCCC)cc1 | 

IC50 [1] | ID50 [2] | ID50 [3] | Structure (SMILES) | ED50 [4]
0.1 nM | 0.2 mg/kg | 1.73 mg/kg | CCCCc1nc(SC)c(C(=O)OCc2ccccc2)n1Cc1ccc(-c2ccccc2S(=O)(=O)NC(=O)NCCC)cc1 | 
0.2 nM |  |  | CCCNC(=O)NS(=O)(=O)c1ccccc1-c1ccc(Cn2c(CCC)nc(SC)c2C(=O)O)cc1 | 
3.2 nM | 0.06 mg/kg | > 10 mg/kg | CCCCc1nc(S(C)(=O)=O)c(C(=O)O)n1Cc1ccc(-c2ccccc2S(=O)(=O)NC(=O)NCCC)cc1 | 
0.3 nM | 0.11 mg/kg and 0.13 mg/kg | 0.7 mg/kg and 0.4 mg/kg | CCCCc1nc(SC)c(C(=O)O)n1Cc1ccc(-c2ccccc2S(=O)(=O)NC(=O)NCCC)cc1 | 
0.8 nM | 1.15 mg/kg |  | CCCCc1nc(SC)c(C(=O)NS(=O)(=O)c2ccccc2)n1Cc1ccc(-c2ccccc2S(=O)(=O)NC(=O)NCCC)cc1 | 
0.5 nM | 0.07 mg/kg | 0.73 mg/kg | CCCCc1nc(SC(F)F)c(C(=O)O)n1Cc1ccc(-c2ccccc2S(=O)(=O)NC(=O)NCCC)cc1 | 
7.7 nM |  |  | CCCNC(=O)NS(=O)(=O)c1ccccc1-c1ccc(Cn2c(C3CC3)nc(SC)c2C(=O)O)cc1 | 
0.6 nM | 0.1 mg/kg |  | CCCCc1nc(SC)c(C(=O)OC(C)(C)C)n1Cc1ccc(-c2ccccc2S(=O)(=O)NC(=O)NCCC)cc1 | 
 | 0.27 mg/kg | 4.94 mg/kg | CCCCc1nc(SC)c(C(=O)O)n1Cc1ccc(-c2ccccc2S(=O)(=O)NC(=O)NC)cc1 | 
2.1 nM | 1.15 mg/kg |  | CCCCc1nc(SC)c(C(=O)O)n1Cc1ccc(-c2ccccc2S(=O)(=O)/N=C(/S)NCCC)cc1 | 
1.1 nM | 0.11 mg/kg | 0.57 mg/kg | C=CCNC(=O)NS(=O)(=O)c1ccccc1-c1ccc(Cn2c(CCCC)nc(SC)c2C(=O)O)cc1 | 
103 nM |  |  | CCCCc1nc(C(=O)O)c(SC)n1Cc1ccc(-c2ccccc2S(=O)(=O)NC(=O)NCCC)cc1 | 
0.3 nM | 0.6 mg/kg | > 10 mg/kg | CCCCc1nc(SCCCCOC(C)=O)c(C(=O)O)n1Cc1ccc(-c2ccccc2S(=O)(=O)NC(=O)NCCC)cc1 | 
0.3 nM | 0.67 mg/kg | > 10 mg/kg | CCCCc1nc(Sc2ccccc2)c(C(=O)O)n1Cc1ccc(-c2ccccc2S(=O)(=O)NC(=O)NCCC)cc1 | 
0.09 nM | 0.4 mg/kg |  | CCCCc1nc(SC)c(C(=O)O)n1Cc1ccc(-c2ccccc2S(=O)(=O)NC(=O)c2ccccc2)cc1 | 
0.9 nM |  |  | CCCCc1nc(SC)c(C(=O)O)n1Cc1ccc(-c2ccccc2S(=O)(=O)NC(=O)NCc2cccnc2)cc1 | 
0.3 nM | 0.37 mg/kg | 2.11 mg/kg | CCCCc1nc(SC)c(C(=O)NC(C(=O)O)C(C)CC)n1Cc1ccc(-c2ccccc2S(=O)(=O)NC(=O)NCCC)cc1 (stereo not given) | 
4.5 nM | 0.21 mg/kg | > 10 mg/kg | CCCCc1nc(SC)c(CO)n1Cc1ccc(-c2ccccc2S(=O)(=O)NC(=O)NCCC)cc1 | 
0.2 nM | 0.11 mg/kg | 5.74 mg/kg | CCCCc1nc(SCCCO)c(C(=O)O)n1Cc1ccc(-c2ccccc2S(=O)(=O)NC(=O)NCCC)cc1 | 
0.9 nM | 0.1 mg/kg | 1.54 mg/kg | CCCCc1nc(SC)c(C(=O)O)n1Cc1ccc(-c2ccccc2S(=O)(=O)NC(=O)OC)cc1 | 
1.3 nM |  |  | CCCNC(=O)NS(=O)(=O)c1ccccc1-c1ccc(Cn2c(CC)nc(SC)c2C(=O)O)cc1 | 
15 nM |  |  | CCCNC(=O)NS(=O)(=O)c1ccccc1-c1ccc(Cn2c(C)nc(SC)c2C(=O)O)cc1 | 
0.9 nM | 0.07 mg/kg | 0.38 mg/kg | CCCCc1nc(SC)c(C(=O)O)n1Cc1ccc(-c2ccccc2S(=O)(=O)NC(=O)OCC)cc1 | 
0.4 nM | 0.08 mg/kg | 1.13 mg/kg | CCCCc1nc(SC)c(C(=O)OCC)n1Cc1ccc(-c2ccccc2S(=O)(=O)NC(=O)NCCC)cc1 | 
0.08 nM | 0.44 mg/kg | 1.75 mg/kg | CCCCc1nc(SC)c(C(=O)O)n1Cc1ccc(-c2ccccc2S(=O)(=O)NC(=O)Cc2ccccc2)cc1 | 
4.7 nM |  |  | CCCCc1nc(SC)c(C(=O)O)n1Cc1ccc(-c2ccccc2S(=O)(=O)NC(=O)N(CC)CC)cc1 | 
